From ChEMBL document CHEMBL1135642, “Synthesis and biological evaluation of 7,8,9,10-tetrahydroimidazo[1,2-c]pyrido[3,4-e]pyrimdin-5(6H)-ones as functionally selective ligands of the benzodiazepine receptor site on the GABA(A) receptor” (J Med Chem, 2002)

Legend:
[1] = molecular target: T1, Gamma-aminobutyric acid receptor subunit alpha-2 (Homo sapiens, UniProt P47869); assay: Effective concentration against gamma-aminobutyric acid (GABA) A receptor, alpha 2; parameters: species or system Xenopus laevis
T1 sequence (P47869 whole entry): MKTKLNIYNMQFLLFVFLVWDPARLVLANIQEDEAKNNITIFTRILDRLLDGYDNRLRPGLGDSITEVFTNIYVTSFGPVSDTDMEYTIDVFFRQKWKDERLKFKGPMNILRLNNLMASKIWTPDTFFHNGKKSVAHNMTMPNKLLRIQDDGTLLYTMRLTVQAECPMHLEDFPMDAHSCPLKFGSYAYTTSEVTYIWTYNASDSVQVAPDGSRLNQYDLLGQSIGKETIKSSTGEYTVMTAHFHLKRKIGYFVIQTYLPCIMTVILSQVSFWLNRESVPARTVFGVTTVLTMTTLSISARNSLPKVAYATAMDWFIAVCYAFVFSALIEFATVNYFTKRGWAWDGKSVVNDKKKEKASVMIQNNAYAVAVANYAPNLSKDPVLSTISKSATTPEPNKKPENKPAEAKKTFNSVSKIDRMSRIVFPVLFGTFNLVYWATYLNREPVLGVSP
Method in brief: (§1)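 Xenopus laevis oocytes were injected with human cRNA for the α, β and γ subunits needed to express each receptor subtype (α1, α2, α3 or α5). Electrophysiological recording was used to read potentiation, and the effective concentration and maximal percent potentiation were derived from it.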

[2] = molecular target: T2, Gamma-aminobutyric acid receptor subunit alpha-3 (Homo sapiens, UniProt P34903); assay: Effective concentration against gamma-aminobutyric acid (GABA) A receptor, alpha 3; parameters: species or system Xenopus laevis; method in brief: as §1
T2 sequence (P34903 whole entry): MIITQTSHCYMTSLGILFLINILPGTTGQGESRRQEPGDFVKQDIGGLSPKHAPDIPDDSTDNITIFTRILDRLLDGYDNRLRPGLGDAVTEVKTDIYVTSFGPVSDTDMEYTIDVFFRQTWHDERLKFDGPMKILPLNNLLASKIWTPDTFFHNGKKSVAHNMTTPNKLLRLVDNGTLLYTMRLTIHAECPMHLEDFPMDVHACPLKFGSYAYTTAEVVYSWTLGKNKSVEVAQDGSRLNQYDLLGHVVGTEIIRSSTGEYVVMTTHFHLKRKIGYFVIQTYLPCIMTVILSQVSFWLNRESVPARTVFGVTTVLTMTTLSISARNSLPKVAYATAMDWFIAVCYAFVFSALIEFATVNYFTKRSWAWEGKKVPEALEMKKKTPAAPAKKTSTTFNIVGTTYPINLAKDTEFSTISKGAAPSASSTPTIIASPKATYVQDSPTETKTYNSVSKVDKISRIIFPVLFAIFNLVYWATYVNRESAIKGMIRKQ

[3] = molecular target: GABA-A receptor; anion channel; assay: Binding affinity was determined by displacement of [3H]flumazenil from rat cortex homogenates; assay type: functional
Method in brief: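 Displacement of [3H]flumazenil from rat cortex homogenates. Values are averages (±SD); some analogues were run once as a single set of triplicates. NA means an IC50 was not achieved at the highest dose tested.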

[4] = molecular target: T3, Gamma-aminobutyric acid receptor subunit alpha-1 (Homo sapiens, UniProt P14867); assay: Effective concentration against gamma-aminobutyric acid (GABA) A receptor, alpha 1; parameters: species or system Xenopus laevis; method in brief: as §1
T3 sequence (P14867 whole entry): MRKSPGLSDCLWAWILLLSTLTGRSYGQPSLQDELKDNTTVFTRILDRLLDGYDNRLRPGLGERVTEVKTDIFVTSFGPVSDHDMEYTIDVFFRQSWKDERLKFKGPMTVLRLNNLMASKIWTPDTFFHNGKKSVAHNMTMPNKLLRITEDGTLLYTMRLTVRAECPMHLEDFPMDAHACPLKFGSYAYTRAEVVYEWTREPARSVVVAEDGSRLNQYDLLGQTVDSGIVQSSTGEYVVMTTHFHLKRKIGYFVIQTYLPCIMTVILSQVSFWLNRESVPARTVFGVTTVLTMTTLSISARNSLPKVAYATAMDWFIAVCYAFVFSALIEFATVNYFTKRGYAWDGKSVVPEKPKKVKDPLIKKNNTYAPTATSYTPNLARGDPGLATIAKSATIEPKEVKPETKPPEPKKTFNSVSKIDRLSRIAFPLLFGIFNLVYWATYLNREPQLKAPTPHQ

[5] = molecular target: T4, Gamma-aminobutyric acid receptor subunit alpha-2 (Homo sapiens) (UniProt P47869); assay: Maximum percent potentiation against gamma-aminobutyric acid (GABA) A receptor, alpha 2; details: Xenopus laevis; method in brief: as §1
T4 sequence (whole entry): T1 sequence (P47869 whole entry)

[6] = molecular target: T5, Gamma-aminobutyric acid receptor subunit alpha-1 (Homo sapiens) (UniProt P14867); assay: Maximum percent potentiation against gamma-aminobutyric acid (GABA) A receptor, alpha 1; details: Xenopus laevis; method in brief: as §1
T5 sequence (whole entry): T3 sequence (P14867 whole entry)

[7] = molecular target: T6, Gamma-aminobutyric acid receptor subunit alpha-5 (Homo sapiens, UniProt P31644); assay: Effective concentration against Gamma-aminobutyric acid A receptor, alpha 5; parameters: species or system Xenopus laevis; method in brief: as §1
T6 sequence (P31644 whole entry): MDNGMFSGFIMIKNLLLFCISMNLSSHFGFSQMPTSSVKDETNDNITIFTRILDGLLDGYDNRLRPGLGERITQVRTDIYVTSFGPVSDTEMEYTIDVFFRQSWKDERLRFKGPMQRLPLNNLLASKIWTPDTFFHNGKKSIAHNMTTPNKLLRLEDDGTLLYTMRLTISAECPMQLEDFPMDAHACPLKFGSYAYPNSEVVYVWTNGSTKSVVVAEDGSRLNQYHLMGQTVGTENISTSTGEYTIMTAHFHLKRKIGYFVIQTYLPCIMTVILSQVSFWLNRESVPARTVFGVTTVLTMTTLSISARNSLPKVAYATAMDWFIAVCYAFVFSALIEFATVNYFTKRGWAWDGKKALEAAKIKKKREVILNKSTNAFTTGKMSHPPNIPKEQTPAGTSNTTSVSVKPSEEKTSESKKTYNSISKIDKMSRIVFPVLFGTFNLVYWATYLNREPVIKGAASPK

[8] = molecular target: T7, Gamma-aminobutyric acid receptor subunit alpha-3 (Homo sapiens) (UniProt P34903); assay: Maximum percent potentiation against gamma-aminobutyric acid (GABA) A receptor, alpha 3; details: Xenopus laevis; method in brief: as §1
T7 sequence (whole entry): T2 sequence (P34903 whole entry)

[9] = molecular target: T8, Gamma-aminobutyric acid receptor subunit alpha-5 (Homo sapiens) (UniProt P31644); assay: Maximum percent potentiation against gamma-aminobutyric acid (GABA) A receptor, alpha 5; details: Xenopus laevis; method in brief: as §1
T8 sequence (whole entry): T6 sequence (P31644 whole entry)

C=CCN1CCc2[nH]c(=O)n3cc(-c4ccccc4F)nc3c2C1
EC50 [1]: 284 nM
EC50 [2]: 344 nM
Ki [3]: 26 nM
EC50 [4]: 170 nM

O=C(c1ccccc1)N1CCc2nc(O)n3cc(-c4ccccc4)nc3c2C1
Ki [3]: 301 nM

COc1cccc(-c2cn3c(=O)[nH]c4c(c3n2)CN(Cc2ccccc2)CC4)c1
EC50 [1]: 268 nM
Ki [3]: 2.3 nM
EC50 [4]: 81 nM

O=C(c1ccccc1)N1CCc2nc(O)n3cc(-c4ccccc4F)nc3c2C1
Ki [3]: 83 nM

Oc1nc2c(c3nc(-c4ccccc4)cn13)CN(Cc1ccccc1)CC2
Activity [5]: 179%
Activity [6]: 67%

COc1ccc(-c2cn3c(O)nc4c(c3n2)CN(Cc2ccccc2)CC4)c(F)c1
Ki [3]: 0.6 nM

O=C(c1cccnc1)N1CCc2nc(O)n3cc(-c4ccccc4F)nc3c2C1
Ki [3]: 92 nM

CC(c1ccccc1F)N1CCc2nc(O)n3cc(-c4ccccc4F)nc3c2C1 (stereo unspecified)
Ki [3]: 1.7 nM

COc1ccc(-c2cn3c(=O)[nH]c4c(c3n2)CN(Cc2ccccc2)CC4)cc1
EC50 [1]: 143 nM
Ki [3]: 2.6 nM
EC50 [4]: 28 nM

O=c1[nH]c2c(c3nc(-c4ccc(F)cc4F)cn13)CN(Cc1ccccc1)CC2
EC50 [1]: 210 nM
EC50 [2]: 500 nM
EC50 [7]: 323 nM
Ki [3]: 2 nM
EC50 [4]: 92 nM

O=c1[nH]c2c(c3nc(-c4ccccc4F)cn13)CN(Cc1cnc[nH]1)CC2
EC50 [1]: 459 nM
EC50 [2]: 425 nM
EC50 [7]: 439 nM
Ki [3]: 10.1 nM
EC50 [4]: 118 nM

CC(C)N1CCc2nc(O)n3cc(-c4ccccc4F)nc3c2C1
Ki [3]: 51 nM

O=c1[nH]c2c(c3nc(-c4ccc(F)cc4)cn13)CN(Cc1ccccc1)CC2
EC50 [1]: 245 nM
Ki [3]: 21 nM
EC50 [4]: 136 nM

Oc1nc2c(c3nc(-c4ccccc4F)cn13)CN(CCCc1ccccc1)CC2
Ki [3]: 147 nM

Oc1nc2c(c3nc(-c4cccc(Cl)c4)cn13)CN(Cc1ccccc1)CC2
Ki [3]: 71 nM

O=C(c1ccncc1)N1CCc2nc(O)n3cc(-c4ccccc4F)nc3c2C1
Ki [3]: 123 nM

C=CCN1CCc2nc(O)n3cc(-c4ccccc4F)nc3c2C1
Activity [5]: 18%
Activity [8]: 20%
Activity [9]: 0%
Activity [6]: 5%

O=C(OCc1ccccc1)N1CCc2[nH]c(=O)n3cc(-c4ccccc4F)nc3c2C1
EC50 [1]: < 100 nM
EC50 [7]: 1000 nM
Ki [3]: 39 nM
EC50 [4]: < 100 nM

CCN1CCc2nc(O)n3cc(-c4ccccc4F)nc3c2C1
Activity [5]: 0%
Activity [8]: 14%
EC50 [2]: 935 nM
Activity [9]: 0%
Ki [3]: 56 nM
Activity [6]: 0%

Oc1nc2c(c3nc(-c4ccccc4F)cn13)CN(CC1CCCCC1)CC2
Activity [5]: 71%
Activity [8]: 115%
Activity [9]: 101%
Activity [6]: 114%

Oc1nc2c(c3nc(-c4ccccc4F)cn13)CN(Cc1ccccc1)CC2
Activity [5]: 76%
Activity [8]: 120%
Activity [9]: 31%
Activity [6]: 56%

Oc1nc2c(c3nc(-c4ccccc4F)cn13)CN(c1ncccn1)CC2
Activity [5]: 44%
EC50 [1]: 84 nM
Activity [8]: 35%
EC50 [2]: 117 nM
Activity [9]: 0%
Ki [3]: 133 nM
Activity [6]: 0%

O=C(c1ccccn1)N1CCc2nc(O)n3cc(-c4ccccc4F)nc3c2C1
Ki [3]: 73 nM

C[C@@H](c1ccccc1)N1CCc2nc(O)n3cc(-c4ccccc4F)nc3c2C1
Ki [3]: 6.5 nM

Oc1nc2c(c3nc(-c4ccccc4F)cn13)CN(Cc1c[nH]cn1)CC2
Activity [5]: 58%
Activity [8]: 49%
Activity [9]: 44%
Activity [6]: 40%

Oc1nc2c(c3nc(-c4cc(F)cc(F)c4)cn13)CN(Cc1ccccc1)CC2
Ki [3]: 72 nM

CC(c1ccc(F)cc1)N1CCc2nc(O)n3cc(-c4ccccc4F)nc3c2C1 (stereo unspecified)
Ki [3]: 14.9 nM

O=c1[nH]c2c(c3nc(-c4cccc(F)c4)cn13)CN(Cc1ccccc1)CC2
EC50 [1]: 154 nM
Ki [3]: 11.3 nM
EC50 [4]: 120 nM

Oc1nc2c(c3nc(-c4cc(F)ccc4F)cn13)CN(Cc1ccccc1)CC2
Activity [5]: 82%
EC50 [1]: 188 nM
EC50 [4]: 36 nM
Activity [6]: 59%

Oc1nc2c(c3nc(-c4ccc(F)cc4F)cn13)CN(Cc1ccccc1)CC2
Activity [5]: 184%
Activity [8]: 95%
Activity [9]: 30%
Activity [6]: 63%

O=c1[nH]c2c(c3nc(-c4ccccc4)cn13)CN(Cc1ccccc1)CC2
EC50 [1]: 184 nM
EC50 [4]: 17 nM

CC(=O)N1CCc2nc(O)n3cc(-c4ccccc4F)nc3c2C1
Activity [5]: 0%
Activity [8]: 11%
EC50 [2]: 71 nM
Activity [9]: 0%
Ki [3]: 41 nM
Activity [6]: 0%

CN1CCc2nc(O)n3cc(-c4ccccc4F)nc3c2C1
Activity [5]: 0%
Activity [6]: 0%

CCCCOC(=O)N1CCc2nc(O)n3cc(-c4ccccc4F)nc3c2C1
Ki [3]: 230 nM

O=C(OCc1ccccc1)N1CCc2nc(O)n3cc(-c4ccccc4F)nc3c2C1
Activity [5]: 8%
Activity [8]: 0%
Activity [9]: 3%
Activity [6]: 5%

COc1ccccc1-c1cn2c(O)nc3c(c2n1)CN(Cc1ccccc1)CC3
Ki [3]: 797 nM

COc1cccc(-c2cn3c(O)nc4c(c3n2)CN(Cc2ccccc2)CC4)c1
Activity [5]: 115%
Activity [6]: 123%

CCCC(=O)N1CCc2nc(O)n3cc(-c4ccccc4F)nc3c2C1
Ki [3]: 261 nM

O=c1[nH]c2c(c3nc(-c4ccccc4F)cn13)CN(Cc1cccnc1)CC2
EC50 [1]: 101 nM
EC50 [2]: 23 nM
Ki [3]: 1.4 nM
EC50 [4]: 56 nM

CCOC(=O)N1CCc2nc(O)n3cc(-c4ccccc4F)nc3c2C1
Ki [3]: 64 nM

CC(c1ccccc1)N1CCc2nc(O)n3cc(-c4ccccc4F)nc3c2C1 (stereo unspecified)
Ki [3]: 2.9 nM

Oc1nc2c(c3nc(-c4ccc(Cl)cc4)cn13)CN(Cc1ccccc1)CC2
Ki [3]: 121 nM

COc1ccc(-c2cn3c(O)nc4c(c3n2)CN(C)CC4)c(F)c1
Ki [3]: 45 nM

O=C(Cc1ccccc1)N1CCc2nc(O)n3cc(-c4ccccc4F)nc3c2C1
Ki [3]: 388 nM

CCC(=O)N1CCc2nc(O)n3cc(-c4ccccc4F)nc3c2C1
Activity [5]: 22%
EC50 [1]: 110 nM
Activity [8]: 9%
EC50 [2]: 116 nM
Activity [9]: 0%
Ki [3]: 216 nM
EC50 [4]: 95 nM
Activity [6]: 12%

COc1ccc(-c2cn3c(O)nc4c(c3n2)CN(C)CC4)cc1
Ki [3]: 240 nM

Oc1nc2c(c3nc(-c4ccccc4F)cn13)CN(CCc1ccccc1)CC2
Ki [3]: 83 nM

CC(c1cccc(F)c1)N1CCc2nc(O)n3cc(-c4ccccc4F)nc3c2C1 (stereo unspecified)
Ki [3]: 8.3 nM
